Tests used:
Homo sapiens = species on record: Homo sapiens; test: Inhibition of U-46,619 (1 uM)-induced platelet aggregation in human platelet-rich plasma(PRP); type: functional
Procedure, shortened: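 Citrated blood (1/10 volume 3.8% trisodium citrate) from volunteers free of platelet-affecting medication for 10 days; PRP spun at 100g for 12 min. Compound or vehicle preincubated with PRP for 1 min at 37 °C. Aggregation induced with U46619 and followed for 3 min.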

Thromboxane A2 receptor = biological target: T1, Thromboxane A2 receptor (Homo sapiens, UniProt P21731); test: In vitro for antagonistic activity against […]; type: functional
T1 sequence (P21731 whole entry): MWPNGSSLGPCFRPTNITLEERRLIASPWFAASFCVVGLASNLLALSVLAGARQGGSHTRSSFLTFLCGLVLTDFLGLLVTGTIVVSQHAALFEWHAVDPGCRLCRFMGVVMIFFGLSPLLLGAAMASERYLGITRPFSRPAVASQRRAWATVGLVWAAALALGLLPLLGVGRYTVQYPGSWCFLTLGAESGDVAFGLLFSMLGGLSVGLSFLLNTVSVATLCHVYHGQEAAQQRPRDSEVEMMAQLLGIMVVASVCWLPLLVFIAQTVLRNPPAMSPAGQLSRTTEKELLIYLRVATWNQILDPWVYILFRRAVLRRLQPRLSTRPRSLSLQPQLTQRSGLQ
Procedure, shortened: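 Buffer was 10 mM Hepes, 2 mM CHAPS and 10 μM indomethacin, pH 7.4. Competitor range 10^-10 to 10^-5 M; incubation 30 °C for 30 min; stopped with ice-cold 25 mM Tris pH 7.4 and filtered. Nonspecific binding taken with 10 μM SQ29548. Run in triplicate.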

Thromboxane-A synthase = biological target: T2, Thromboxane-A synthase (Homo sapiens, UniProt P24557); test: In vitro for inhibitory activity against thromboxane synthase
T2 sequence (P24557 whole entry): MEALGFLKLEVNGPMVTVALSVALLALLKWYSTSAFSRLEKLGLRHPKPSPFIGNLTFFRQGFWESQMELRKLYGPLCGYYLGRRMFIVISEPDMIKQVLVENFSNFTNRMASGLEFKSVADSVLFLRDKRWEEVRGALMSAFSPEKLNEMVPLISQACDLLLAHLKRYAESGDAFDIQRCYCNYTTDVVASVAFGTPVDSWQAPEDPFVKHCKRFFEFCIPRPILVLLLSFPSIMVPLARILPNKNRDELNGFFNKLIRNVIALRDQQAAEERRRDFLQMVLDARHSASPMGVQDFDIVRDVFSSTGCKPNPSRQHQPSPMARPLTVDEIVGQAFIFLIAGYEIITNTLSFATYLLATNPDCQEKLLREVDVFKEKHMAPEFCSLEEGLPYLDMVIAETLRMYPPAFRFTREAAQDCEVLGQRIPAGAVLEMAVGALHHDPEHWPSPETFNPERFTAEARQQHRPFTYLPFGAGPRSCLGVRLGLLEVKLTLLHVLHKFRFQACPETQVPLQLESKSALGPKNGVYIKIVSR
Procedure, shortened: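 Compound or vehicle incubated with whole human blood for 30 min at 37 °C, then serum was prepared. Serum TXB2, the stable TXA2 metabolite, was measured by radioimmunoassay. Run in triplicate.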

Structure (SMILES) | IC50 (Homo sapiens) | Kd (Thromboxane A2 receptor) | IC50 (Thromboxane-A synthase)
CC(OCCCNC(=O)c1coc(-c2ccc(/C(=C\CCCCC(=O)O)c3cccnc3)cc2)n1)C1CCCCC1 (configuration not stated) | 5 µM | – | –
O=C(O)CCCC/C=C(\c1ccc(-c2nc(C(=O)NCCCCOc3ccccc3)co2)cc1)c1cccnc1 | 0.5 µM | – | –
O=C(O)CCCC/C=C(\c1ccc(-c2nc(C(=O)NCCc3ccccc3)co2)cc1)c1cccnc1 | – | 0.0824 µM | 0.0094 µM
COc1ccc(CCCNC(=O)c2coc(-c3ccc(/C(=C\CCCCC(=O)O)c4cccnc4)cc3)n2)cc1 | – | 0.119 µM | 0.0027 µM
O=C(O)CCCC/C=C(\c1ccc(-c2nc(C(=O)N[C@@H]3C[C@H]3c3ccccc3)co2)cc1)c1cccnc1 | 5 µM | – | –
O=C(O)CCCC/C=C(\c1ccc(-c2nc(C(=O)NCCOCc3ccccc3)co2)cc1)c1cccnc1 | – | 0.156 µM | 0.0475 µM
O=C(O)CCCC/C=C(\c1ccc(-c2nc(C(=O)NCCCCC3CCCCC3)co2)cc1)c1cccnc1 | 0.4 µM | – | –
O=C(O)CCCC/C=C(\c1ccc(-c2nc(C(=O)NCCOCC3CCCCC3)co2)cc1)c1cccnc1 | – | 0.0433 µM | 0.0367 µM
CCOCCCNC(=O)c1coc(-c2ccc(/C(=C\CCCCC(=O)O)c3cccnc3)cc2)n1 | – | 1.4 µM | –
O=C(O)CCCC/C=C(\c1ccc(-c2nc(C(=O)NCCCN3CCOCC3)co2)cc1)c1cccnc1 | – | – | 0.0508 µM
O=C(O)CCCC/C=C(\c1ccc(-c2nc(C(=O)NS(=O)(=O)c3ccc(Cl)cc3)co2)cc1)c1cccnc1 | 4 µM | – | –
O=C(O)CCCCO/N=C(/c1cccnc1)c1cccc(C(F)(F)F)c1 [RIDOGREL] | – | 8 µM | 0.0147 µM

Reference: ChEMBL document CHEMBL1131443, “Development of dual-acting agents for thromboxane receptor antagonism and thromboxane synthase inhibition. 3. Synthesis and biological activities of oxazolecarboxamide-substituted omega-phenyl-omega-(3-pyridyl)alkenoic acid derivatives and related compounds” (J Med Chem, 1998)
